{"source": "ChEMBL document CHEMBL1138421", "about": "“Synthesis and antiproliferative activity of (2R,3R)-disubstituted tetrahydropyrans. Part 2: Effect of side chain homologation” (2007)", "format_in_all_cases": "functional", "key": {"SW1573": {"system": "SW1573", "assay": "Antiproliferative activity against human SW1573 cells after 48 hrs by sulforhodamine B assay", "conditions": "SW1573, 48 h; for CC50: read-out: LC50 (the source's name)", "method_in_brief": "(§1)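 Dose-response curves built per compound up to 100 μM maximum; percentage of growth (PG) computed, with GI₅₀, TGI and LC₅₀ taken as concentrations giving PG +50, 0 and −50. TGI and LC₅₀ reported only when below 100 μM. Values in μM, means of two to four experiments with standard deviation.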"}, "A2780": {"system": "A2780", "assay": "Antiproliferative activity against human A2780 cells after 48 hrs by sulforhodamine B assay", "conditions": "A2780, 48 h", "method_in_brief": "as §1"}, "WiDr": {"system": "WiDr", "assay": "Antiproliferative activity against human WiDr cells after 48 hrs by sulforhodamine B assay", "method_in_brief": "as §1"}}, "data": [{"smiles": "CC(C)(C)[Si](C)(C)O[C@H]1CCCO[C@@H]1CO", "note": "(relative stereo)", "values": [{"measurement": "GI50", "setting": "SW1573", "value": "> 100", "unit": "µM"}, {"measurement": "GI50", "setting": "A2780", "value": "> 100", "unit": "µM"}, {"measurement": "GI50", "setting": "WiDr", "value": "> 100", "unit": "µM"}]}, {"smiles": "c1cc([C@H]2OC[C@H]3OCCC[C@H]3O2)nc([C@H]2OC[C@H]3OCCC[C@H]3O2)c1", "values": [{"measurement": "GI50", "setting": "SW1573", "value": "> 100", "unit": "µM"}, {"measurement": "GI50", "setting": "A2780", "value": "> 100", "unit": "µM"}, {"measurement": "GI50", "setting": "WiDr", "value": "> 100", "unit": "µM"}]}, {"smiles": "COC(=O)CCOC[C@H]1OCCC[C@H]1O[Si](C)(C)C(C)(C)C", "values": [{"measurement": "GI50", "setting": "SW1573", "value": "> 100", "unit": "µM"}, {"measurement": "GI50", "setting": "A2780", "value": "> 100", "unit": "µM"}, {"measurement": "GI50", "setting": "WiDr", "value": "> 100", "unit": "µM"}]}, {"smiles": "CC(C)(C)[Si](C)(C)O[C@@H]1CCCO[C@@H]1COCC(=O)O", "note": "(relative stereo)", "values": [{"measurement": "GI50", "setting": "SW1573", "value": "> 100", "unit": "µM"}, {"measurement": "GI50", "setting": "A2780", "value": "> 100", "unit": "µM"}, {"measurement": "GI50", "setting": "WiDr", "value": "> 100", "unit": "µM"}]}, {"smiles": "O=C(COC[C@H]1OCCC[C@@H]1O)OCc1ccccc1", "note": "(relative stereo)", "values": [{"measurement": "GI50", "setting": "SW1573", "value": "> 100", "unit": "µM"}, {"measurement": "GI50", "setting": "A2780", "value": "> 100", "unit": "µM"}, {"measurement": "GI50", "setting": "WiDr", "value": "> 100", "unit": "µM"}]}, {"smiles": "O=C(COC[C@H]1OCCC[C@H]1O)OCc1ccccc1", "values": [{"measurement": "GI50", "setting": "SW1573", "value": "> 100", "unit": "µM"}, {"measurement": "GI50", "setting": "A2780", "value": "> 100", "unit": "µM"}, {"measurement": "GI50", "setting": "WiDr", "value": "> 100", "unit": "µM"}]}, {"smiles": "c1cc([C@H]2OC[C@H]3OCCC[C@H]3O2)ccc1[C@H]1OC[C@H]2OCCC[C@H]2O1", "values": [{"measurement": "GI50", "setting": "SW1573", "value": "> 100", "unit": "µM"}, {"measurement": "GI50", "setting": "A2780", "value": "> 100", "unit": "µM"}, {"measurement": "GI50", "setting": "WiDr", "value": "> 100", "unit": "µM"}]}, {"smiles": "CC(C)(C)[Si](C)(C)O[C@@H]1CCCO[C@@H]1CO/C=C/CO", "values": [{"measurement": "GI50", "setting": "SW1573", "value": "> 100", "unit": "µM"}, {"measurement": "GI50", "setting": "A2780", "value": "> 100", "unit": "µM"}, {"measurement": "GI50", "setting": "WiDr", "value": "> 100", "unit": "µM"}]}, {"smiles": "CC(C)(C)[Si](C)(C)O[C@@H]1CCCO[C@@H]1COCC(=O)OCc1ccccc1", "values": [{"measurement": "GI50", "setting": "SW1573", "value": 29, "unit": "µM"}, {"measurement": "TGI", "setting": "SW1573", "value": 85, "unit": "µM"}, {"measurement": "GI50", "setting": "A2780", "value": 28, "unit": "µM"}, {"measurement": "LC50 (concentration giving 50% net cell kill)", "setting": "A2780", "value": 94, "unit": "µM"}, {"measurement": "TGI", "setting": "A2780", "value": 81, "unit": "µM"}, {"measurement": "GI50", "setting": "WiDr", "value": 37, "unit": "µM"}, {"measurement": "TGI", "setting": "WiDr", "value": 88, "unit": "µM"}]}, {"smiles": "C=CCOC[C@H]1OCCC[C@H]1O[Si](C)(C)C(C)(C)C", "note": "(relative stereo)", "values": [{"measurement": "GI50", "setting": "SW1573", "value": 18, "unit": "µM"}, {"measurement": "TGI", "setting": "SW1573", "value": 39, "unit": "µM"}, {"measurement": "CC50", "setting": "SW1573", "value": 85, "unit": "µM"}, {"measurement": "GI50", "setting": "A2780", "value": 15, "unit": "µM"}, {"measurement": "LC50 (concentration giving 50% net cell kill)", "setting": "A2780", "value": 68, "unit": "µM"}, {"measurement": "TGI", "setting": "A2780", "value": 32, "unit": "µM"}, {"measurement": "GI50", "setting": "WiDr", "value": 88, "unit": "µM"}]}, {"smiles": "CC(C)(C)[Si](C)(C)O[C@H]1CCCO[C@@H]1COCC(=O)OCc1ccccc1", "note": "(relative stereo)", "values": [{"measurement": "GI50", "setting": "SW1573", "value": 17, "unit": "µM"}, {"measurement": "TGI", "setting": "SW1573", "value": 37, "unit": "µM"}, {"measurement": "CC50", "setting": "SW1573", "value": 79, "unit": "µM"}, {"measurement": "GI50", "setting": "A2780", "value": 17, "unit": "µM"}, {"measurement": "LC50 (concentration giving 50% net cell kill)", "setting": "A2780", "value": 74, "unit": "µM"}, {"measurement": "TGI", "setting": "A2780", "value": 36, "unit": "µM"}, {"measurement": "GI50", "setting": "WiDr", "value": 28, "unit": "µM"}, {"measurement": "TGI", "setting": "WiDr", "value": 91, "unit": "µM"}]}, {"smiles": "O=C1COC[C@H]2OCCC[C@H]2O1", "values": [{"measurement": "GI50", "setting": "SW1573", "value": "> 100", "unit": "µM"}, {"measurement": "GI50", "setting": "A2780", "value": "> 100", "unit": "µM"}, {"measurement": "GI50", "setting": "WiDr", "value": "> 100", "unit": "µM"}]}, {"smiles": "CC(C)(C)[Si](C)(C)O[C@@H]1CCCO[C@@H]1CO", "note": "(relative stereo)", "values": [{"measurement": "GI50", "setting": "SW1573", "value": "> 100", "unit": "µM"}, {"measurement": "GI50", "setting": "A2780", "value": "> 100", "unit": "µM"}, {"measurement": "GI50", "setting": "WiDr", "value": "> 100", "unit": "µM"}]}, {"smiles": "C=C[C@H]1CCC[C@@H]([C@H]2COC(C)(C)O2)O1", "values": [{"measurement": "GI50", "setting": "WiDr", "value": "> 100", "unit": "µM"}]}, {"smiles": "CC(C)(C)[Si](C)(C)O[C@@H]1CCCO[C@@H]1CO/C=C/C(=O)OCc1ccccc1", "values": [{"measurement": "GI50", "setting": "SW1573", "value": 26, "unit": "µM"}, {"measurement": "GI50", "setting": "A2780", "value": 26, "unit": "µM"}, {"measurement": "GI50", "setting": "WiDr", "value": 37, "unit": "µM"}]}, {"smiles": "O=C1COC[C@H]2OCCC[C@@H]2O1", "note": "(relative stereo)", "values": [{"measurement": "GI50", "setting": "SW1573", "value": "> 100", "unit": "µM"}, {"measurement": "GI50", "setting": "A2780", "value": "> 100", "unit": "µM"}, {"measurement": "GI50", "setting": "WiDr", "value": "> 100", "unit": "µM"}]}, {"smiles": "CC(C)(C)[Si](C)(C)O[C@@H]1CCCO[C@@H]1COCCCO", "values": [{"measurement": "GI50", "setting": "SW1573", "value": "> 100", "unit": "µM"}, {"measurement": "GI50", "setting": "A2780", "value": "> 100", "unit": "µM"}, {"measurement": "GI50", "setting": "WiDr", "value": "> 100", "unit": "µM"}]}, {"smiles": "c1ccc([C@H]2OC[C@H]3OCCC[C@H]3O2)cc1", "values": [{"measurement": "GI50", "setting": "SW1573", "value": "> 100", "unit": "µM"}, {"measurement": "GI50", "setting": "A2780", "value": "> 100", "unit": "µM"}, {"measurement": "GI50", "setting": "WiDr", "value": "> 100", "unit": "µM"}]}, {"smiles": "COC(=O)/C=C/OC[C@H]1OCCC[C@H]1O[Si](C)(C)C(C)(C)C", "note": "(relative stereo)", "values": [{"measurement": "GI50", "setting": "SW1573", "value": 50, "unit": "µM"}, {"measurement": "GI50", "setting": "A2780", "value": 30, "unit": "µM"}, {"measurement": "TGI", "setting": "A2780", "value": 82, "unit": "µM"}, {"measurement": "GI50", "setting": "WiDr", "value": 36, "unit": "µM"}]}]}
